Values after ≈ are worked out from the molar mass of the structure shown. Like-named read-outs stand apart in the source and are kept apart here.
What was measured:
B. anthracis sterne = assay: microbe, parasite or virus in culture; type: cell-based; settings: Bacillus anthracis, read-out: MIC BA
[1] = tested on: S. aureus -ATCC29213 (MSSA); assay: MIC, microbroth dilution in Mueller-Hinton broth; type: cell-based; settings: Staphylococcus aureus, read-out: MIC MSSA
Method in brief: (§1)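 CLSI broth microdilution in cation-adjusted Mueller-Hinton broth. Inocula were grown from MH agar colonies in MH broth, with a final inoculum of 10^5 CFU/ml. Test compound final range was 200–0.2 µg/ml, incubated 37°C for 18–20 h. MIC was the lowest concentration preventing visible growth. Runs were at least duplicate, and the mean MIC was reported.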

S. pneumoniae R6 = assay: MIC, microbroth dilution in Mueller-Hinton broth; type: cell-based; settings: Streptococcus pneumoniae, R6, read-out: MIC SP
Method in brief: as §1

E. coli BW25113 = assay: MIC, microbroth dilution in Mueller-Hinton broth; type: cell-based, Escherichia coli; settings: for MIC EC MH+BP/CCCP / MIC EC +: E. coli BW25113; for MIC EC MH+BP/CCCP: MH broth with 30 µg/ml 2,2′-bipyridyl and 50 µg/ml CCCP; for MIC EC +: with clavulanic acid (6µg/ml); for MIC: Escherichia coli, BW25113, read-out: MIC EC, E. coli BW25113, Mueller-Hinton broth (Table 2)
[2] = tested on: E. coli BW25113 ΔtolC derivative JW5503-1; assay: MIC, microbroth dilution in Mueller-Hinton broth; type: cell-based, Escherichia coli; settings: for MIC: Escherichia coli
[3] = tested on: E. coli BW25113 ΔampC derivative JW4111-2; type: cell-based, Escherichia coli; settings: for MIC: Escherichia coli, BW25113, read-out: MIC ECΔampC −
S. pyogenes ATCC700294 = assay: MIC, microbroth dilution in Mueller-Hinton broth; type: cell-based; settings: Streptococcus pyogenes, ATCC700294, read-out: MIC SPy
Method in brief: as §1

P. aeruginosa PA01 = assay: MIC, microbroth dilution in Mueller-Hinton broth; type: cell-based, Pseudomonas aeruginosa; settings: for MIC PA MH+BP/CCCP / MIC PA +: P. aeruginosa PA01; for MIC PA MH+BP/CCCP: MH broth with 30 µg/ml 2,2′-bipyridyl and 50 µg/ml CCCP; for MIC PA +: with clavulanic acid (6µg/ml); for MIC: Pseudomonas aeruginosa
P. mirabilis ATCC 25933 = assay: MIC, microbroth dilution in Mueller-Hinton broth; type: cell-based; settings: Proteus mirabilis, ATCC25933, read-out: MIC PM
S. aureus NRS 70 (MRSA) = assay: MIC, microbroth dilution in Mueller-Hinton broth; type: cell-based; settings: Staphylococcus aureus, MRSA|NRS70, read-out: MIC MRSA
Method in brief: as §1

B. subtilis ATCC23857 = assay: MIC, microbroth dilution in Mueller-Hinton broth; type: cell-based; settings: Bacillus subtilis, ATCC23857, read-out: MIC BS
Method in brief: as §1

E. faecalis ATCC33186 = assay: MIC, microbroth dilution in Mueller-Hinton broth; type: cell-based; settings: Enterococcus faecalis, ATCC33186, read-out: MIC EF
Method in brief: as §1

P. vulgaris ATCC 33420 = assay: MIC, microbroth dilution in Mueller-Hinton broth; type: cell-based; settings: Proteus vulgaris, ATCC33420, read-out: MIC PV
[4] = BW25113, read-out: MIC ECΔtolC MH
[5] = BW25113, read-out: MIC ECΔtolC MH+BP

`CC(C)(C)Oc1ccc(CC2NC(=O)C(C(=O)NC(C(=O)NC3C(=O)N4C3SC(C)(C)C4C(=O)O)c3ccccc3)=C2O)cc1` (stereo not shown) [Compound 1905] showed an MIC (B. anthracis sterne) of 3.13 µg/mL (≈ 4.92 µM), an MIC [1] of 0.78 µg/mL (≈ 1.23 µM) and an MIC (S. pneumoniae R6) of less than 0.2 µg/mL. For the same compound, the “MIC EC MH+BP/CCCP” value (E. coli BW25113) was 6.25 µg/mL (≈ 9.82 µM), the “MIC EC +” value (E. coli BW25113) was 12.5 µg/mL and the MIC (E. coli BW25113) was 25 µg/mL (≈ 39.3 µM). The MIC ([2]; BW25113, read-out: MIC ECΔtolC) was 6.25 µg/mL (≈ 9.82 µM), the MIC [2, 4] was 6.25 µg/mL (≈ 9.82 µM) and the MIC [2, 5] was 1.56 µg/mL (≈ 2.45 µM). The “MIC ECΔtolC MH+BP/CCCP” value [2] was 0.78 µg/mL (≈ 1.23 µM), the “MIC ECΔtolC MH+CCCP” value [2] was 1.56 µg/mL (≈ 2.45 µM) and the “MIC ECΔampC +” value [3] was 12.5 µg/mL. For the same compound, the MIC (S. pyogenes ATCC700294) was 0.78 µg/mL (≈ 1.23 µM), the “MIC PA MH+BP/CCCP” value (P. aeruginosa PA01) was 0.78 µg/mL (≈ 1.23 µM) and the “MIC PA +” value (P. aeruginosa PA01) was 12.5 µg/mL. For the same compound, the MIC (P. aeruginosa PA01; PA01, read-out: MIC PA) was 25 µg/mL (≈ 39.3 µM), the MIC (P. aeruginosa PA01; PA01, read-out: MIC PA MH) was 25 µg/mL (≈ 39.3 µM) and the MIC (P. aeruginosa PA01; PA01, read-out: MIC PA MH+BP) was 6.25 µg/mL (≈ 9.82 µM). For the same compound, the MIC (P. aeruginosa PA01; PA01, read-out: MIC PA MH+CCCP) was 3.13 µg/mL (≈ 4.92 µM), the MIC (P. aeruginosa PA01; PA01, read-out: MIC PA −) was 25 µg/mL (≈ 39.3 µM) and the MIC (P. mirabilis ATCC 25933) was 25 µg/mL (≈ 39.3 µM). It also gave an MIC (S. aureus NRS 70 (MRSA)) of 50 µg/mL (≈ 78.5 µM), an MIC (B. subtilis ATCC23857) of 3.13 µg/mL (≈ 4.92 µM) and an MIC (E. faecalis ATCC33186) of 50 µg/mL (≈ 78.5 µM). The MIC (P. vulgaris ATCC 33420) was 50 µg/mL (≈ 78.5 µM).

Compound `CC1(C)SC2C(NC(=O)C(NC(=O)C3=C(O)C(Cc4ccc([N+](=O)[O-])cc4)NC3=O)c3ccccc3)C(=O)N2C1C(=O)O` (stereo not shown) [Compound 2835] has an MIC (B. anthracis sterne) of 3.13 µg/mL (≈ 5.13 µM), an MIC [1] of less than 0.2 µg/mL and an MIC (S. pneumoniae R6) of less than 0.2 µg/mL. For the same compound, the “MIC EC MH+BP/CCCP” value (E. coli BW25113) was 12.5 µg/mL (≈ 20.5 µM), the “MIC EC +” value (E. coli BW25113) was 6.25 µg/mL and the MIC (E. coli BW25113) was 100 µg/mL (≈ 164 µM). It also gave an MIC ([2]; BW25113, read-out: MIC ECΔtolC) of 3.13 µg/mL (≈ 5.13 µM), an MIC [2, 4] of 3.13 µg/mL (≈ 5.13 µM) and an MIC [2, 5] of 1.56 µg/mL (≈ 2.56 µM). For the same compound, the “MIC ECΔtolC MH+BP/CCCP” value [2] was 0.78 µg/mL (≈ 1.28 µM), the “MIC ECΔtolC MH+CCCP” value [2] was 1.56 µg/mL (≈ 2.56 µM) and the “MIC ECΔampC +” value [3] was 12.5 µg/mL. The MIC (S. pyogenes ATCC700294) was 0.78 µg/mL (≈ 1.28 µM), the “MIC PA MH+BP/CCCP” value (P. aeruginosa PA01) was 12.5 µg/mL (≈ 20.5 µM) and the “MIC PA +” value (P. aeruginosa PA01) was 6.25 µg/mL. For the same compound, the MIC (P. aeruginosa PA01; PA01, read-out: MIC PA) was 25 µg/mL (≈ 41 µM), the MIC (P. aeruginosa PA01; PA01, read-out: MIC PA MH) was 25 µg/mL (≈ 41 µM) and the MIC (P. aeruginosa PA01; PA01, read-out: MIC PA MH+BP) was 25 µg/mL (≈ 41 µM). For the same compound, the MIC (P. aeruginosa PA01; PA01, read-out: MIC PA MH+CCCP) was 12.5 µg/mL (≈ 20.5 µM), the MIC (P. mirabilis ATCC 25933) was 25 µg/mL (≈ 41 µM) and the MIC (S. aureus NRS 70 (MRSA)) was 25 µg/mL (≈ 41 µM). The MIC (B. subtilis ATCC23857) was less than 0.2 µg/mL, the MIC (E. faecalis ATCC33186) was 25 µg/mL (≈ 41 µM) and the MIC (P. vulgaris ATCC 33420) was 25 µg/mL (≈ 41 µM).

`CC1(C)SC2C(NC(=O)C(NC(=O)C3=C(O)C4(CC4)NC3=O)c3ccccc3)C(=O)N2C1C(=O)O` (stereo not shown) [Compound 2833] gave an MIC (B. anthracis sterne) of 1.56 µg/mL (≈ 3.12 µM), an MIC [1] of less than 0.2 µg/mL and an MIC (S. pneumoniae R6) of less than 0.2 µg/mL. For the same compound, the “MIC EC MH+BP/CCCP” value (E. coli BW25113) was 6.25 µg/mL (≈ 12.5 µM), the “MIC EC +” value (E. coli BW25113) was 12.5 µg/mL and the MIC (E. coli BW25113) was 100 µg/mL (≈ 200 µM). The MIC ([2]; BW25113, read-out: MIC ECΔtolC) was 3.13 µg/mL (≈ 6.25 µM), the MIC [2, 4] was 3.13 µg/mL (≈ 6.25 µM) and the MIC [2, 5] was 1.56 µg/mL (≈ 3.12 µM). The “MIC ECΔtolC MH+BP/CCCP” value [2] was 0.78 µg/mL (≈ 1.56 µM), the “MIC ECΔtolC MH+CCCP” value [2] was 1.56 µg/mL (≈ 3.12 µM) and the MIC [3] was 12.5 µg/mL (≈ 25 µM). For the same compound, the “MIC ECΔampC +” value [3] was 6.25 µg/mL, the MIC (S. pyogenes ATCC700294) was 0.78 µg/mL (≈ 1.56 µM) and the “MIC PA MH+BP/CCCP” value (P. aeruginosa PA01) was 12.5 µg/mL (≈ 25 µM). For the same compound, the “MIC PA +” value (P. aeruginosa PA01) was 6.25 µg/mL, the MIC (P. aeruginosa PA01; PA01, read-out: MIC PA) was 25 µg/mL (≈ 49.9 µM) and the MIC (P. aeruginosa PA01; PA01, read-out: MIC PA MH) was 25 µg/mL (≈ 49.9 µM). It also gave an MIC (P. aeruginosa PA01; PA01, read-out: MIC PA MH+BP) of 25 µg/mL (≈ 49.9 µM), an MIC (P. aeruginosa PA01; PA01, read-out: MIC PA MH+CCCP) of 12.5 µg/mL (≈ 25 µM) and an MIC (P. mirabilis ATCC 25933) of 6.25 µg/mL (≈ 12.5 µM). It also gave an MIC (S. aureus NRS 70 (MRSA)) of 25 µg/mL (≈ 49.9 µM), an MIC (B. subtilis ATCC23857) of 0.39 µg/mL (≈ 0.779 µM) and an MIC (E. faecalis ATCC33186) of 12.5 µg/mL (≈ 25 µM). It also gave an MIC (P. vulgaris ATCC 33420) of 100 µg/mL (≈ 200 µM).

For `CC1(C)SC2C(NC(=O)C(NC(=O)C3=C(O)C4CCCN4C3=O)c3ccccc3)C(=O)N2C1C(=O)O` (stereo not shown) [Compound 2780], the MIC (B. anthracis sterne) was 1.56 µg/mL (≈ 3.03 µM), the MIC [1] was 0.39 µg/mL (≈ 0.758 µM) and the MIC (S. pneumoniae R6) was 0.39 µg/mL (≈ 0.758 µM). For the same compound, the “MIC EC MH+BP/CCCP” value (E. coli BW25113) was 25 µg/mL (≈ 48.6 µM), the “MIC EC +” value (E. coli BW25113) was 50 µg/mL and the MIC (E. coli BW25113) was 200 µg/mL (≈ 389 µM). For the same compound, the MIC ([2]; BW25113, read-out: MIC ECΔtolC) was 6.25 µg/mL (≈ 12.1 µM), the MIC [2, 4] was 6.25 µg/mL (≈ 12.1 µM) and the MIC [2, 5] was 6.25 µg/mL (≈ 12.1 µM). For the same compound, the “MIC ECΔtolC MH+BP/CCCP” value [2] was 3.13 µg/mL (≈ 6.08 µM), the “MIC ECΔtolC MH+CCCP” value [2] was 3.13 µg/mL (≈ 6.08 µM) and the MIC [3] was 12.5 µg/mL (≈ 24.3 µM). The “MIC ECΔampC +” value [3] was 3.13 µg/mL, the MIC (S. pyogenes ATCC700294) was 0.78 µg/mL (≈ 1.52 µM) and the “MIC PA MH+BP/CCCP” value (P. aeruginosa PA01) was 6.25 µg/mL (≈ 12.1 µM). For the same compound, the “MIC PA +” value (P. aeruginosa PA01) was 12.5 µg/mL, the MIC (P. aeruginosa PA01; PA01, read-out: MIC PA) was 25 µg/mL (≈ 48.6 µM) and the MIC (P. aeruginosa PA01; PA01, read-out: MIC PA MH) was 25 µg/mL (≈ 48.6 µM). The MIC (P. aeruginosa PA01; PA01, read-out: MIC PA MH+BP) was 25 µg/mL (≈ 48.6 µM), the MIC (P. aeruginosa PA01; PA01, read-out: MIC PA MH+CCCP) was 6.25 µg/mL (≈ 12.1 µM) and the MIC (P. aeruginosa PA01; PA01, read-out: MIC PA −) was 25 µg/mL (≈ 48.6 µM). For the same compound, the MIC (P. mirabilis ATCC 25933) was 1.56 µg/mL (≈ 3.03 µM), the MIC (S. aureus NRS 70 (MRSA)) was 50 µg/mL (≈ 97.2 µM) and the MIC (B. subtilis ATCC23857) was 0.78 µg/mL (≈ 1.52 µM). It also gave an MIC (E. faecalis ATCC33186) of 25 µg/mL (≈ 48.6 µM) and an MIC (P. vulgaris ATCC 33420) of 12.5 µg/mL (≈ 24.3 µM).

From article PMC5116011 (The Journal of antibiotics, 2016)
